Activity calls are given as the source filed them. The calls are words filed in the database; no cut-off is given here.
Tests used:
[1] = Tmax in specific pathogen free Sprague-Dawley rat at 10 mg/kg, po by LC-MS/MS analysis; assay type: ADME, organism-based; conditions: in vivo
Homo sapiens [2] = species: Homo sapiens; assay: Selectivity ratio of IC50 for SHP1 (unknown origin) to IC50 for GST-fused PTP1B catalytic domain (1 to 321 residues) (unknown origin) expressed in Escherichia coli
Mus musculus [3] = assay: Antiobesity activity in BKS db mouse assessed as decrease in body weight at 100 mg/kg, po administered once daily for 5 weeks relative to control; assay type: functional; set-up: scale not given: the % may be the effect or the level left
How it was run: (§1)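 Diabetic BKS db mice, n = 8 per group, were given 100 mg/kg/day orally for five weeks. Vehicle- and metformin-treated db mice and vehicle-treated BKS mice served as controls. Food intake, water intake and body weight were followed weekly, and abdominal fat pads were weighed at the end. Values are mean ± SEM.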

[4] = biological target: T1, Tyrosine-protein phosphatase non-receptor type 1 (Homo sapiens) (UniProt P18031); assay: Competitive inhibition of GST-fused PTP1B catalytic domain (1 to 321 residues) (unknown origin) expressed in Escherichia coli up to 2 uM using varying levels of pNPP as substrate by Lineweaver-Burk double reciprocal plot analysis
T1 sequence (whole entry): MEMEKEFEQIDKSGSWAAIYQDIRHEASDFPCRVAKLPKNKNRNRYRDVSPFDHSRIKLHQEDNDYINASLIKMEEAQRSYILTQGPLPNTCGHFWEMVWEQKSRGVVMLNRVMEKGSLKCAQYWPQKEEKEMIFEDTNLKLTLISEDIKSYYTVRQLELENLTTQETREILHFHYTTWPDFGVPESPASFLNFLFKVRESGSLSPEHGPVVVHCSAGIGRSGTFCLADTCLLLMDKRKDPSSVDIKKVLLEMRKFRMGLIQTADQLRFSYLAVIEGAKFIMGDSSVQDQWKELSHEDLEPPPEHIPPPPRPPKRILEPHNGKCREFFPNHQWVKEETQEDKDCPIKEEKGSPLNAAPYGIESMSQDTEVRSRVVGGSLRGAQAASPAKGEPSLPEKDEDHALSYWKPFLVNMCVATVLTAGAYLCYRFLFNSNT
How it was run: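 Kinetics were run with varying pNPP concentrations, with inhibitor at 0, 0.5, 1 and 2 µM. Km and Vmax were taken from double reciprocal plots.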

[5] = biological target: T2, Tyrosine-protein phosphatase non-receptor type 1 (Mus musculus) (UniProt P35821); assay: (§2) Inhibition of PTP1B in mouse C2C12 cells assessed as suppression of PA-induced insulin resistance by measuring increase in insulin-mediated AKT phosphorylation at S473 residue preincubated for 1 hr followed by palmitic acid stimulation for 16 hrs and subsequent insulin addition measured after 30 mins by Western blot analysis; assay type: cell-based
T2 sequence (whole entry): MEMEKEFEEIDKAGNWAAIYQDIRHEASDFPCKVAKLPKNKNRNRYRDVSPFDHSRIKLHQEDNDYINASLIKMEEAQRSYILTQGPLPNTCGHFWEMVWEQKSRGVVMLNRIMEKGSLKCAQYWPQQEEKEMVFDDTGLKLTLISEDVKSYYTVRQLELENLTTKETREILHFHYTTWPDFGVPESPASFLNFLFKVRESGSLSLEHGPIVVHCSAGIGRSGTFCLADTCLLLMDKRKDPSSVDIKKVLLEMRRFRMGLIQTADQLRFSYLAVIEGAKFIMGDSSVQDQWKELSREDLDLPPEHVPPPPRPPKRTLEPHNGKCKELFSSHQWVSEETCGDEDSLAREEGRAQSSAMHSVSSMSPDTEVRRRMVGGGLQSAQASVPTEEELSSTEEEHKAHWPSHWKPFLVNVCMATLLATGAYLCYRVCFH

[6] = Sub-acute toxicity in Kunming mouse assessed as effect on liver size at 1000 mg/kg, po administered once daily for 14 days measured 24 hrs post last dose by gomori staining based histological analysis; assay type: organism-based; conditions: in vivo
How it was run: (§3)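 After 14 days of oral dosing at 1000 mg/kg body wt per day, with vehicle-treated controls, liver, heart, kidney and lung sections were Gomori-stained. Sections were examined for histological structure and cell size.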

[7] = Acute toxicity in Kunming mouse assessed as change in body weight at 500 to 2000 mg/kg, po administered as single dose measured for 1 week; assay type: organism-based; conditions: in vivo, 168 h
Homo sapiens [8] = species: Homo sapiens; assay: Selectivity ratio of IC50 for PTP1B A27S mutant (unknown origin) to IC50 for PTP1B (unknown origin)
[9] = Half life in specific pathogen free Sprague-Dawley rat at 2 mg/kg, iv or 10 mg/kg, po by LC-MS/MS analysis; assay type: ADME, organism-based; conditions: in vivo
[10] = Acute toxicity in Kunming mouse assessed as effect on food intake at 500 to 2000 mg/kg, po administered as single dose measured for 1 week; assay type: organism-based; conditions: in vivo, 168 h
[11] = Sub-acute toxicity in Kunming mouse assessed as mortality at 1000 mg/kg, po administered once daily for 14 days measured during compound dosing; assay type: organism-based; conditions: in vivo, 336 h
[12] = Sub-acute toxicity in Kunming mouse assessed as structural changes in kidneys at 1000 mg/kg, po administered once daily for 14 days measured 24 hrs post last dose by gomori staining based histological analysis; assay type: organism-based; conditions: in vivo; how it was run: as §3
[13] = biological target: T2, Tyrosine-protein phosphatase non-receptor type 1 (Mus musculus); assay: as §2, with “IRS1” for “AKT”, “Y632” for “S473”; assay type: cell-based
[14] = Acute toxicity in Kunming mouse assessed as behavioral changes at 500 to 2000 mg/kg, po administered as single dose measured for 1 week; assay type: organism-based; conditions: in vivo, 168 h
[15] = Sub-acute toxicity in Kunming mouse assessed as structural changes in lungs at 1000 mg/kg, po administered once daily for 14 days measured 24 hrs post last dose by gomori staining based histological analysis; assay type: organism-based; conditions: in vivo; how it was run: as §3
[16] = Sub-acute toxicity in Kunming mouse assessed as structural changes in heart at 1000 mg/kg, po administered once daily for 14 days measured 24 hrs post last dose by gomori staining based histological analysis; assay type: organism-based; conditions: in vivo; how it was run: as §3
[17] = Sub-acute toxicity in Kunming mouse assessed as effect on lung size at 1000 mg/kg, po administered once daily for 14 days measured 24 hrs post last dose by gomori staining based histological analysis; assay type: organism-based; conditions: in vivo; how it was run: as §3
[18] = Volume of distribution at steady state in specific pathogen free Sprague-Dawley rat at 2 mg/kg, iv or 10 mg/kg, po by LC-MS/MS analysis; assay type: ADME, organism-based; conditions: in vivo, read-out: Vdss
Homo sapiens [19] = species: Homo sapiens; assay: Selectivity ratio of IC50 for LAR (unknown origin) to IC50 for GST-fused PTP1B catalytic domain (1 to 321 residues) (unknown origin) expressed in Escherichia coli
Mus musculus [20] = assay: Antiobesity activity in BKS db mouse assessed as decrease in abdominal fat weight at 100 mg/kg, po administered once daily for 5 weeks; assay type: functional, organism-based; how it was run: as §1

## CCOc1ccc(Oc2ccc(-c3cnc(-c4cc(O)c(O)c(Br)c4Br)o3)cc2)cc1
[1]
  Tmax: 30 min
Homo sapiens [2]
  Ratio IC50: 20 to 200
Mus musculus [3]
  Activity: 15%
[4]
  inhibition: Active
[5]
  inhibition: Dose-dependent effect
[6]
  Activity: Non-Toxic
[7]
  Activity: Non-Toxic
Homo sapiens [8]
  Ratio IC50: 6 to 9
[9]
  half-life: 24 min
[10]
  Activity: Non-Toxic
[11]
  Activity: Non-Toxic
[12]
  Activity: Non-Toxic
[13]
  inhibition: Dose-dependent effect
[14]
  Activity: Non-Toxic
[15]
  Activity: Non-Toxic
[16]
  Activity: Non-Toxic
[17]
  Activity: Non-Toxic
[18]
  Vd: 4.25 L/kg
Homo sapiens [19]
  Ratio IC50: 20 to 200
Mus musculus [20]
  Activity: Active

Source: ChEMBL document CHEMBL4400525, “Toward a treatment of diabesity: In vitro and in vivo evaluation of uncharged bromophenol derivatives as a new series of PTP1B inhibitors” (Eur J Med Chem, 2019)
